Article PMC2841442 (Journal of Medicinal Chemistry, 2010)

Experiments:
NRP1 (PAE/NRP1 cells) [1] = biological target: T1, NRP1 (PAE/NRP1 cells) (Homo sapiens, UniProt O14786); conditions: read-out: IC50, 125I-VEGF-A binding to PAE/NRP1 and tumor cells; cited from earlier work
A549 cells = assay: A549 cell viability; type: cell-based, human
Summary of the method: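 A549 cells kept in RPMI 1640 with L-glutamine, seeded at 4 × 10^3 cells/well in serum-free medium with graded 5-FU or paclitaxel, with or without test compound at 100 μM. After 44 h, XTT was added for a further 4 h (48 h total). Formazan was read at 490 nm against 595 nm reference. Three independent experiments in triplicate, mean ± SEM.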

HUVECs = assay: VEGF-induced HUVEC migration; type: cell-based, human; conditions: 100 μM; VEGF 25 ng/mL; 4 h
Summary of the method: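 HUVECs were pretreated 30 min with test compound or DMSO, then 1.5 × 10^5 cells in EBM/0.1% BSA were loaded into collagen I-coated transwell inserts (8 μm pores). Bottom wells held VEGF at 25 ng/mL, or medium control. Plates ran 4 h at 37 °C. Migrated underside cells were stained and counted in four fields at ×100. Three independent experiments in duplicate, mean ± SEM.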

NRP1 (PAE/NRP1 cells) [2] = biological target: T1, NRP1 (PAE/NRP1 cells); assay: Inhibition of 125I-VEGF-A165 binding to PAE/NRP1 cells; conditions: 100 μM compound; 0.1 nM 125I-VEGF-A165; mean ± SEM, three experiments
Summary of the method: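 Porcine aortic endothelial cells stably expressing NRP1 (Ham's F12, 10% FBS, hygromycin B) were grown to confluence. They received test compound (0.1−100 μM), then 0.1 nM 125I-VEGF-A165 (1200−1800 Ci/mmol). Nonspecific binding was taken with 100-fold excess unlabeled VEGF. IC50 was fitted from competition curves for compounds giving >70% inhibition at 100 μM. Three independent experiments in triplicate, mean ± SEM.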

T1 sequence (O14786 22-923): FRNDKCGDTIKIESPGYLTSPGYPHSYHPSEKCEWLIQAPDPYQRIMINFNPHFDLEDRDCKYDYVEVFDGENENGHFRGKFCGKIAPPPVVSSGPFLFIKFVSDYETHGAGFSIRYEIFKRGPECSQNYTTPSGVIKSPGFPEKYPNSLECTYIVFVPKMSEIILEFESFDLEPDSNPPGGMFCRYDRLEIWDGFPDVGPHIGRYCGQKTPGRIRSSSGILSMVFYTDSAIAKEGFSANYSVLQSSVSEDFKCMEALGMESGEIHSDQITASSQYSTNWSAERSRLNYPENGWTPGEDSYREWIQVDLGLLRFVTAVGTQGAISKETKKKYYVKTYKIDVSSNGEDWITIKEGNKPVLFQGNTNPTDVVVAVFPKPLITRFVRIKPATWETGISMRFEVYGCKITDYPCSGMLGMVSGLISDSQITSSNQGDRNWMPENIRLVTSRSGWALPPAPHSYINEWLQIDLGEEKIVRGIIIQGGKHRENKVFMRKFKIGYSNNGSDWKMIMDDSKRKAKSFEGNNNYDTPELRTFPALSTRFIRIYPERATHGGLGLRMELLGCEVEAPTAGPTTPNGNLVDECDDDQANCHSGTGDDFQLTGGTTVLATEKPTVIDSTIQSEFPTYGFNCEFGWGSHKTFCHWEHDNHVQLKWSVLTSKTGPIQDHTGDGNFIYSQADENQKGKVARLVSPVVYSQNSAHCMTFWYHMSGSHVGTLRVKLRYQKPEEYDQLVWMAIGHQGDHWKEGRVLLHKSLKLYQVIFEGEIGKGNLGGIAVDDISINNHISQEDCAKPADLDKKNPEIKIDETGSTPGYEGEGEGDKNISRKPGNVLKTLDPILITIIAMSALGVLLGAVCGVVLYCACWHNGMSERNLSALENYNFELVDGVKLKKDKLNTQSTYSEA

| Molecule | inhibition of 125I-VEGF binding to PAE/NRP1 cells at 100 μM (NRP1 (PAE/NRP1 cells) [2]) [%] | other results |
| --- | --- | --- |
| 1: bicyclic peptide corresponding to the C-terminal 28 amino acids of VEGF-A165 [Compound 1] |  | IC50 (NRP1 (PAE/NRP1 cells) [1]): 2 to 3 µM |
| N=C(N)NCCC[C@H](NC(=O)c1sccc1NS(=O)(=O)c1cccc2nsnc12)C(=O)O [Compound 2, (S)-2-(3-(Benzo[c][1,2,5]thiadiazole-4-sulfonamido)thiophene-2-carboxamido)-5-guanidinopentanoic Acid] |  | A549 cell viability (A549 cells; 48 h incubation): significant reduction; enhancement of the cytotoxic effect of 5-fluorouracil (A549 cells; A549 cells, 100 μM 2): ~10 fold; enhancement of the cytotoxic effect of paclitaxel (A549 cells; A549 cells, 100 μM 2): approximately 4 fold; VEGF-A induced migration of HUVECs (HUVECs): significantly reduced |
| H-KPAK-OH [Compound 23] | 22 ± 1.2 |  |
| H-KPAQ-OH [Compound 24] | 19 ± 7.6 |  |
| H-KPAr-OH [Compound 22] | 22 ± 9.5 |  |
| H-KPaR-OH [Compound 19] | 36 ± 5.1 |  |
| H-kPAR-OH [Compound 18] | 51 ± 7.9 |  |
